Converted amounts (≈) assume the structure as drawn.
What was measured:
[1] = Half life in BALB/c mouse liver microsomes at 1 uM in presence of NADPH by LC-MS/MS analysis; format: ADME, microsome
Method in brief: (§1)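 Compound at 1 μM with 0.35 mg/ml male BALB/c mouse liver microsomes, 1 mM NADPH, 100 mM phosphate pH 7.4, 37 °C, 30 min; triplicate. Stopped by ice-cold acetonitrile with carbamazepine internal standard; parent loss by LC-MS/MS (ESI positive, MRM) as % remaining; scan data screened for putative metabolite fragments.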

[2] = Metabolic stability in BALB/c mouse liver microsomes assessed as parent compound remaining at 1 uM after 30 mins in presence of NADPH by LC-MS/MS analysis; format: ADME, microsome; settings: read-out: Stability; method in brief: as §1
[3] = Intrinsic clearance in BALB/c mouse liver microsomes at 1 uM in presence of NADPH by LC-MS/MS analysis; format: ADME, microsome; settings: read-out: CLH; method in brief: as §1
[4] = tested on: Liver; assay: Drug metabolism in BALB/c mouse liver microsomes assessed as oxidation of aldehyde to carboxylic acid at 1 uM in presence of NADPH by mass spectrometric analysis; format: ADME, microsome; method in brief: as §1
[5] = Kinetic solubility of compound in simulating fasting state biorelevant media at pH 6.5 after 2 hrs by shake flask method; format: physicochemical; settings: fasted-state simulating biorelevant medium, read-out: Kinetic_solubility
[6] = tested on: Liver; assay: Drug metabolism in BALB/c mouse liver microsomes assessed as N-dealkylation with oxidative deamination at 1 uM in presence of NADPH by mass spectrometric analysis; format: ADME, microsome; method in brief: as §1
[7] = tested on: CHO; assay: Cytotoxicity against CHO cells by MTT assay; format: cell-based; settings: Cricetulus griseus
Method in brief: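 MTT assay on CHO cells. DMSO stock diluted in complete medium; 10-fold serial dilutions, 6 concentrations from 100 to 0.001 μg/mL; emetine reference; triplicate on each occasion. IC50 from non-linear fit of full dose-response curves.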

[8] = tested on: Plasmodium falciparum; assay: Antiplasmodial activity against chloroquine-resistant synchronized trophozoite stage of Plasmodium falciparum Dd2 after 48 hrs by NBT dye based LDH assay; format: functional; settings: Dd2, 48 h
[9] = Selectivity index, ratio of IC50 for CHO cells to IC50 for chloroquine-sensitive synchronized trophozoite stage of Plasmodium falciparum NF54; format: toxicity; settings: hamster; read-out: Ratio IC50
[10] = tested on: Liver; assay: Drug metabolism in BALB/c mouse liver microsomes assessed as N-dealkylation on tertiary amine at 1 uM in presence of NADPH by mass spectrometric analysis; format: ADME, microsome; method in brief: as §1
[11] = n-Octanol-buffer distribution coefficient, log D of the compound at pH 7.4 […] by HPLC based shake flask method; format: physicochemical
[12] = tested on: Plasmodium falciparum; assay: Resistance index, ratio of IC50 for chloroquine-resistant synchronized trophozoite stage of Plasmodium falciparum Dd2 to IC50 for chloroquine-sensitive synchronized trophozoite stage of Plasmodium falciparum NF54; format: functional
[13] = tested on: Liver; assay: Drug metabolism in BALB/c mouse liver microsomes assessed as aldehyde reduction at 1 uM in presence of NADPH by mass spectrometric analysis; format: ADME, microsome; method in brief: as §1
[14] = n-Octanol-buffer distribution coefficient, log D of the compound at pH 5 incubated for 4 hrs by UV-vis based shake flask method; format: physicochemical
[15] = Inhibition of beta hematin formation by detergent based assay
Method in brief: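 β-hematin formation from hematin in 1 M acetate buffer pH 4.9 with NP40 detergent, compound serially diluted from 20 mM DMSO stock; ~5 h at 37 °C. Free heme complexed with pyridine/acetone/HEPES pH 7.4 solution, absorbance at 405 nm; IC50 from dose-response curves.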

[16] = tested on: Liver; assay: Drug metabolism in BALB/c mouse liver microsomes assessed as oxidation of quinoline core or pyridyl ring at 1 uM in presence of NADPH by mass spectrometric analysis; format: ADME, microsome; method in brief: as §1
[17] = tested on: Plasmodium falciparum; assay: Resistance index, ratio of IC50 for chloroquine-resistant synchronized trophozoite stage of Plasmodium falciparum 7G8 to IC50 for chloroquine-sensitive synchronized trophozoite stage of Plasmodium falciparum NF54; format: functional
[18] = tested on: Plasmodium berghei; assay: Antimalarial activity against chloroquine-sensitive Plasmodium berghei ANKA infected in C57BL/6 mouse assessed as supression of parasitemia at 30 mg/kg, po administered for 4 consecutive days starting at 2 hrs post infection by peter's test relative to control; format: functional
Method in brief: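 P. berghei ANKA passaged in C57BL/6 donor; test mice infected ip with 200 μL of 1 × 10⁷ parasitized erythrocytes in PBS. Oral dosing 30 mg/kg at 2 h post-infection, then daily D0–D3; PBS-dosed controls. Parasitemia read on D4 from Giemsa-stained, methanol-fixed tail thin films; suppression relative to control.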

[19] = tested on: Plasmodium falciparum; assay: Antiplasmodial activity against chloroquine-resistant synchronized trophozoite stage of Plasmodium falciparum 7G8 after 48 hrs by NBT dye based LDH assay; format: functional; settings: 7G8, 48 h
[20] = tested on: Plasmodium falciparum; assay: Antiplasmodial activity against chloroquine-sensitive synchronized trophozoite stage of Plasmodium falciparum NF54 after 48 hrs by NBT dye based LDH assay; format: functional; settings: NF54, 48 h
[21] = tested on: Plasmodium falciparum; assay: Decrease in hemozoine formation in chloroquine-sensitive synchronized ring stage of Plasmodium falciparum NF54 after 32 hrs by flow cytometric analysis; format: functional
Method in brief: (§2)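 Sorbitol-synchronized (5%) ring-stage cultures exposed to compound at multiples of IC50 for 32 h; trophozoites freed with 0.05% saponin, PBS-washed, counted by hemocytometer and flow cytometry. Hypotonic lysis/sonication, then sequential SDS/pyridine fractionation into hemoglobin, free heme and hemozoin (SDS/NaOH) fractions; each measured by UV-vis as Fe(III) heme-pyridine complex.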

[22] = tested on: Plasmodium falciparum; assay: Increase in hemoglobin levels in chloroquine-sensitive synchronized ring stage of Plasmodium falciparum NF54 after 32 hrs by flow cytometric analysis; format: functional; method in brief: as §2
[23] = tested on: Plasmodium falciparum; assay: Increase in free heme levels in chloroquine-sensitive synchronized ring stage of Plasmodium falciparum NF54 after 32 hrs by flow cytometric analysis; format: functional; method in brief: as §2
[24] = biological target: Voltage-gated inwardly rectifying potassium channel KCNH2 (Homo sapiens, UniProt Q12809); assay: Inhibition of human ERG expressed in CHO cells by automated patch clamp method; format: cell-based
Sequence of Voltage-gated inwardly rectifying potassium channel KCNH2 (Q12809 whole entry): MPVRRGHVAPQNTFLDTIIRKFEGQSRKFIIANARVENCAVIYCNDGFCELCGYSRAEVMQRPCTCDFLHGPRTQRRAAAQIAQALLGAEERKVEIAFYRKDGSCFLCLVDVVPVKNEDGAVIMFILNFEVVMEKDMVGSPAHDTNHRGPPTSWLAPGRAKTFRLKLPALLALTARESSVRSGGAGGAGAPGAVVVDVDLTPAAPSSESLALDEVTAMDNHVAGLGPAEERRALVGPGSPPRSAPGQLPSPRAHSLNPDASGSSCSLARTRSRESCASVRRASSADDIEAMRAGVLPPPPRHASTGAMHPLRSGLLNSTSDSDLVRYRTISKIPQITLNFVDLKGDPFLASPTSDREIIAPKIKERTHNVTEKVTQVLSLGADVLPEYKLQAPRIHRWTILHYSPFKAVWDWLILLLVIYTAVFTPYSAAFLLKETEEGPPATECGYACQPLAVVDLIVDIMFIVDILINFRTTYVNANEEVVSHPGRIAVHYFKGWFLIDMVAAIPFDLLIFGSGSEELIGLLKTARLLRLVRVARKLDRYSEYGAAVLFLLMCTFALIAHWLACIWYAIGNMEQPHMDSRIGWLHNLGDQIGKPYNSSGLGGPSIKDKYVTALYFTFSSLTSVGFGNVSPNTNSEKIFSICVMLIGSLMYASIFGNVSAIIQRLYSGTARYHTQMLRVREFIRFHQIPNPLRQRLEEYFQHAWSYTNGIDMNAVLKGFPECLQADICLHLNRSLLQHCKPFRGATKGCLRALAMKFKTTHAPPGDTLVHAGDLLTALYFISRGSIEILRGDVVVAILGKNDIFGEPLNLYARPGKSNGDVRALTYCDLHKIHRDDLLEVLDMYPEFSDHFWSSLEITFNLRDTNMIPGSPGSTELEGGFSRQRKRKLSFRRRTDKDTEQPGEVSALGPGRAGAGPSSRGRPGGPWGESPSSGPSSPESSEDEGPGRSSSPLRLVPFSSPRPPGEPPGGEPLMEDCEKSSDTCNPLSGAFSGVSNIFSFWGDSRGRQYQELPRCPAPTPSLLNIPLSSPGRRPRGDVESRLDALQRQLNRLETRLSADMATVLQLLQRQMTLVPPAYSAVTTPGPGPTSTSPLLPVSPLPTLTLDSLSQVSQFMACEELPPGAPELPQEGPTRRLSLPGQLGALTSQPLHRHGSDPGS

SMILES	half-life at 1 µM [1]	remaining at 0.5 h, 1 µM [2]	CLint scaled at 1 µM [3]	Drug metabolism [4]	solubility kinetic at 2 h [5]	Drug metabolism [6]	IC50 [7]	IC50 [8]	selectivity ratio [9]	Drug metabolism [10]	logD [11]	Ratio IC50 [12]	IC50 [15]	Ratio IC50 [17]	Activity [18]	IC50 [19]	IC50 [20]	Activity [21]	Activity [22]	Activity [23]	also measured
Cc1ncc2n1-c1ccc(Cl)cc1C(c1ccccc1F)=NC2 [MIDAZOLAM]	4.74 min	1.33%	1420 mL/min/kg																		
CN(Cc1ccccc1)Cc1cccc(CNc2ccnc3cc(Cl)ccc23)c1.Cl	6.15 min	3.57%	1110 mL/min/kg	Metabolite_Detected	51.8 µM	Metabolite_Detected	9500 nM	44.5 nM	660	Metabolite_Detected	3.56	3.1	13400 nM	4.8	97.5%	69.6 nM	14.4 nM				Drug metabolism [13]: Metabolite_Detected; logD at 4 h [14]: 1.33; Drug metabolism [16]: Metabolite_Detected
CN(Cc1cccc(CNc2ccnc3cc(Cl)ccc23)c1)Cc1ccccn1	5.89 min	2.96%	1140 mL/min/kg	Metabolite_Detected	59.8 µM (≈ 24.1 µg/mL)	Metabolite_Detected	8300 nM	124 nM	275	Metabolite_Detected	2.47	4.1	20800 nM	2.8	97.8%	83.8 nM	30.1 nM	Dose-dependent effect	Dose-dependent effect	Dose-dependent effect	Drug metabolism [13]: Metabolite_Detected; logD at 4 h [14]: 0.82; Drug metabolism [16]: Metabolite_Detected
C[C@H]1[C@H](OC(=O)CCC(=O)O)O[C@@H]2O[C@@]3(C)CC[C@H]4[C@H](C)CC[C@@H]1[C@@]24OO3 [ARTESUNATE]								14.3 nM				2.6		1.4		7.7 nM	5.6 nM				
CCN(CC)CCCC(C)Nc1ccnc2cc(Cl)ccc12 (centres undefined) [CHLOROQUINE PHOSPHATE]													26100 nM								
CCN(CC)CCCC(C)Nc1ccnc2cc(Cl)ccc12 (centres undefined)																		Dose-dependent effect	Dose-dependent effect	Dose-dependent effect	
COC(=O)[C@H]1[C@H]2C[C@@H]3c4[nH]c5cc(OC)ccc5c4CCN3C[C@H]2C[C@@H](OC(=O)c2cc(OC)c(OC)c(OC)c2)[C@@H]1OC [RESERPINE]					< 5 µM																
CN(Cc1ccccn1)Cc1ccccc1CNc1ccnc2cc(C#N)ccc12	5.35 min	2.08%	1250 mL/min/kg	Metabolite_Detected	172 µM (≈ 67.8 µg/mL)	Metabolite_Detected	27600 nM	162 nM	218	Metabolite_Detected	3.8	1.3	16600 nM	2.4	47.1%	307 nM	127 nM	Dose-dependent effect	Dose-dependent effect	Dose-dependent effect	Drug metabolism [13]: Metabolite_Detected; logD at 4 h [14]: 0.81; Drug metabolism [16]: Metabolite_Detected
CN(Cc1ccc(CNc2ccnc3cc(C#N)ccc23)cc1)Cc1ccccn1	6.22 min	3.63%	1100 mL/min/kg	Metabolite_Detected	144 µM (≈ 56.5 µg/mL)	Metabolite_Detected	11200 nM	146 nM	146	Metabolite_Detected	2.84	1.9	24800 nM	1.8	98%	134 nM	76.4 nM	Dose-dependent effect	Dose-dependent effect	Dose-dependent effect	Drug metabolism [13]: Metabolite_Detected; logD at 4 h [14]: 1; Drug metabolism [16]: Metabolite_Detected
CN(Cc1ccc(CNc2ccnc3cc(Cl)ccc23)cc1)Cc1ccccn1	5.35 min	2.08%	1250 mL/min/kg	Metabolite_Detected	197 µM (≈ 79.2 µg/mL)	Metabolite_Detected	15700 nM	151 nM	408	Metabolite_Detected	2.85	3.9	17200 nM	3	91.4%	114 nM	38.5 nM	Dose-dependent effect	Dose-dependent effect	Dose-dependent effect	Drug metabolism [13]: Metabolite_Detected; logD at 4 h [14]: 0.84; Drug metabolism [16]: Metabolite_Detected
CN(Cc1ccccn1)Cc1ccccc1CNc1ccnc2cc(Cl)ccc12	5.49 min	2.32%	1220 mL/min/kg	Metabolite_Detected	165 µM (≈ 66.4 µg/mL)	Metabolite_Detected	40200 nM	137 nM	740	Metabolite_Detected	3.79	2.5	17900 nM	3.4	82.4%	184 nM	54.4 nM	Dose-dependent effect	Dose-dependent effect	Dose-dependent effect	Drug metabolism [13]: Metabolite_Detected; logD at 4 h [14]: 0.9; Drug metabolism [16]: Metabolite_Detected; IC50 [24]: 870 nM
CN(Cc1ccccc1)Cc1cccc(CNc2ccnc3cc(Cl)ccc23)c1 [listing 1 of 2 here]															99.9%						
CCN(CC)CCCC(C)Nc1ccnc2cc(Cl)ccc12 (centres undefined) [CHLOROQUINE]															91.2%						
CN(Cc1ccccc1)Cc1cccc(CNc2ccnc3cc(Cl)ccc23)c1 [listing 2 of 2 here]																		Dose-dependent effect	Dose-dependent effect	Dose-dependent effect	
